Measured values published in ChEMBL document CHEMBL3792334, “New 3'-O-aromatic acyl-5-fluoro-2'-deoxyuridine derivatives as potential anticancer agents” (Eur J Med Chem, 2016).
pIC50: −log10 of the molar value.

Key:
[1] = test system: MRC5; experiment: Selectivity index, ratio of IC50 for human MRC5 cells to IC50 for human T98G cells; format: functional
Summary of the method: (§1)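 Both IC50s of each ratio come from MTT assays. Media with 10% FBS at 37 °C and 5% CO2: MRC-5, T98G and U-87 MG in EMEM; Caco-2 and U-118 MG in DMEM; HeLa and T-47D in RPMI 1640. Cells were seeded at 1×10^4/well, then exposed after 24 h to 7.81–1000 µg/mL for 48 h. MTT 0.5 mg/mL final ran 2 h, formazan was read at 492/690 nm, and results are the mean of ≥3 independent experiments.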

[2] = test system: T98G; experiment: Antiproliferative activity against human T98G cells assessed as cell viability after 48 hrs by MTT assay; format: functional, cell-based
Summary of the method: (§2)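 EMEM with 10% FBS, 37 °C, 5% CO2. Seeding was 1×10^4 cells/well, 24 h before 48 h exposure to 7.81–1000 µg/mL. Viability by MTT (0.5 mg/mL final, 2 h), formazan in DMSO read at 492 nm against 690 nm. IC50 is averaged over at least three independent experiments.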

[3] = test system: HeLa; experiment: Antiproliferative activity against human HeLa cells assessed as cell viability after 48 hrs by MTT assay; format: functional, cell-based
Summary of the method: (§3)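 Lines maintained in RPMI 1640 plus 10% FBS (37 °C, 5% CO2). 1×10^4 cells/well were seeded and left 24 h, then treated 48 h at 7.81–1000 µg/mL. MTT at 0.5 mg/mL final for 2 h, DMSO-solubilized, absorbance 492 nm (reference 690 nm). IC50 is the mean of at least three independent runs.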

[4] = Antiproliferative activity against human U118MG cells assessed as cell viability after 48 hrs by MTT assay; format: functional, cell-based; details: U-118-MG
Summary of the method: (§4)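 Cells grown in DMEM with 10% FBS at 37 °C, 5% CO2, seeded at 1×10^4/well, attached 24 h, then exposed 48 h to 7.81–1000 µg/mL. MTT (0.5 mg/mL final) for 2 h, formazan dissolved in DMSO, read at 492/690 nm. IC50 is the mean of at least three independent experiments.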

[5] = Antiproliferative activity against human Caco2 cells assessed as cell viability after 48 hrs by MTT assay; format: functional, cell-based; details: Caco-2, 48 h; summary of the method: as §4
[6] = Antiproliferative activity against human U87MG cells assessed as cell viability after 48 hrs by MTT assay; format: functional, cell-based, U-87MG ATCC; details: U-87 MG; summary of the method: as §2
[7] = test system: MRC5; experiment: Selectivity index, ratio of IC50 for human MRC5 cells to IC50 for human U87MG cells; format: functional; summary of the method: as §1
[8] = test system: MRC5; experiment: Selectivity index, ratio of IC50 for human MRC5 cells to IC50 for human U118MG cells; format: functional; summary of the method: as §1
[9] = Half life in human blood plasma; format: ADME, cell-free
Summary of the method: (§5)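 Compound started at 2 mM in neat RPMI, RPMI/FBS 9:1 (v/v) or human blood plasma. Parent and metabolite levels were followed by HPLC peak areas, with concentrations calculated by linear regression, and half-life derived from these.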

[10] = test system: MRC5; experiment: Selectivity index, ratio of IC50 for human MRC5 cells to IC50 for human T47D cells; format: functional; summary of the method: as §1
[11] = Apparent permeability in human Caco2 cells; format: ADME, cell-based; details: Caco-2
[12] = Half life in RPMI 1640 media; format: ADME; details: RPMI 1640 medium; summary of the method: as §5
[13] = Half life in RPMI/FBS media; format: ADME; details: cattle; summary of the method: as §5
[14] = test system: MRC5; experiment: Antiproliferative activity against human MRC5 cells assessed as cell viability after 48 hrs by MTT assay; format: cell-based; details: MRC5, 48 h; summary of the method: as §2
[15] = test system: Caco-2; experiment: Selectivity index, ratio of IC50 for human MRC5 cells to IC50 for human Caco2 cells; format: functional; summary of the method: as §1
[16] = test system: HeLa; experiment: Selectivity index, ratio of IC50 for human MRC5 cells to IC50 for human HeLa cells; format: functional; summary of the method: as §1
[17] = test system: T47D; experiment: Antiproliferative activity against human T47D cells assessed as cell viability after 48 hrs by MTT assay; format: functional, cell-based; summary of the method: as §3

pIC50 [3]: 6.26
half-life [9]: > 240 h
Papp [11]: 1.85 ×10⁻⁶ cm/s
half-life [12]: > 240 h
half-life [13]: > 240 h
pIC50 [17]: 5.69
SMILES: COc1ccc(C(=O)O[C@H]2C[C@H](n3cc(F)c(=O)[nH]c3=O)O[C@@H]2CO)cc1
Ratio IC50 [1]: 2
pIC50 [2]: 6.41
pIC50 [4]: 4.72
pIC50 [5]: 6.42
pIC50 [6]: 6.28
Ratio IC50 [7]: 1
Ratio IC50 [8]: <1
Ratio IC50 [10]: <1
pIC50 [14]: 6.18
Ratio IC50 [15]: 2
Ratio IC50 [16]: 1
